Experimental data from different studies.
Compare with care: the assays were run in different laboratories.
HTR4: 5-hydroxytryptamine receptor 4 (HTR4, Homo sapiens, UniProt Q13639)
ADORA2B: Adenosine receptor A2b (ADORA2B, Homo sapiens, UniProt P29275)
MMP13: Collagenase 3 (MMP13, Homo sapiens, UniProt P45452)

SMILES	target	read-out	action	method	cell line	notes	Ki [nM]
Cc1c(-c2ccccc2)oc2c(C(=O)OCCN3CCCCC3)cccc2c1=O	HTR4	cell-free assay		radioligand		cell membranes	> 10000
CCCC(C)N1CCCn2c1nc1c2c(=O)n(C)c(=O)n1C (stereo not shown)	ADORA2B	ligand displacement		radioligand		cell membranes	> 10000
Oc1nc(SCc2ccc(Cl)cc2)nc2c1CCC2	MMP13	enzyme activity	inhibitor				3300
COc1ccc(CCCn2ncc3c2nc(N)n2nc(-c4ccco4)nc32)cc1	Adenosine receptor A1 (Mus musculus, UniProt Q60612)	ligand displacement		radioligand		cell membranes	765
CCCCn1c(=O)c2[nH]c(C34CC5CC(CC3C5)C4)nc2n(CCCO)c1=O	ADORA2B	ligand displacement		radioligand		cell membranes	48.6
C[C@]12CCC(=O)C=C1CC[C@@H]1[C@@H]2[C@@H](O)C[C@@]2(C)[C@H]1CC[C@]2(O)C(=O)CO	G-protein coupled estrogen receptor 1 (GPER1, Homo sapiens, UniProt Q99527)	ligand displacement		radioligand			4400
COC(=O)c1ccc(CSc2nc3c(c(=O)[nH]2)CCC3)cc1	MMP13	enzyme activity	inhibitor				1500
CCCCCCCCCCCCCC#CC(=O)O	Fatty acid synthase (Plasmodium falciparum, UniProt Q965D7)	enzyme activity	inhibitor				4750
CC(C)N1CCCn2c1nc1c2c(=O)n(C)c(=O)n1C	ADORA2B	ligand displacement		radioligand		cell membranes	> 10000
C[C@H]1CN(C2COC2)CCN1c1ccc(Nc2cc(-c3ccnc(N4CCn5c(cc6c5CC(C)(C)C6)C4=O)c3CO)cn(C)c2=O)nc1	Solute carrier organic anion transporter family member 1B1 (SLCO1B1, Homo sapiens, UniProt Q9Y6L6)	transporter uptake	inhibitor		HEK293		1940
C=CCN1CCCn2c1nc1c2c(=O)n(C)c(=O)n1C	ADORA2B	ligand displacement		radioligand		cell membranes	> 10000
Nc1ncnc2c1ncn2[C@@H]1O[C@H](COP(=O)(O)OP(=O)(O)O)[C@@H](O)[C@H]1O	nod (Drosophila melanogaster, UniProt P18105)	enzyme activity	inhibitor				~2000
N=C(N)N1CCC[C@H]1c1nc(-c2ccc(CCC3CCCCC3)c(C(F)(F)F)c2)no1	Sphingosine kinase 2 (Sphk2, Mus musculus, UniProt Q9JIA7)	enzyme activity	inhibitor				110
CCCCN1CCC(COC(=O)c2ccc(N)c(OCF)c2)CC1	HTR4	ligand displacement		radioligand			0.8
CCCCN1CCCn2c1nc1c2c(=O)n(C)c(=O)n1C	ADORA2B	ligand displacement		radioligand		cell membranes	> 10000
OC[C@@]12C[C@@H]1[C@@H](n1cnc3c(NC(C4CCCC4)C4CCCC4)nc(Cl)cc31)[C@H](O)[C@@H]2O	Beta-3 adrenergic receptor (ADRB3, Homo sapiens, UniProt P13945)	cell-free assay		radioligand			4700
